Assay results from ChEMBL document CHEMBL1134454, “Synthesis and evaluation of oxodioxolenylmethyl carbamate prodrugs of pseudomycins” (2001).
Converted amounts (≈) assume the structure as drawn. Bridge positions count the residues as written; N and C are the ends. Square brackets hold non-standard residues; d marks the D form. Peptide text beside a SMILES is read from it. * marks the point of attachment. Tetradecanoyl(3R-OH) = CCCCCCCCCCC[C@@H](O)CC(=O)*; Asp(3S-OH) = N[C@H](C(=O)O)[C@H](O)C(=O)O; Thr(4-Cl) = N[C@H](C(=O)O)[C@H](O)CCl; aThr = C[C@H](O)[C@H](N)C(=O)O; dDab = NCC[C@@H](N)C(=O)O; Dab = NCC[C@H](N)C(=O)O; Dhb = C/C=C(\N)C(=O)O

What was measured:
[1] = tested on: Cryptococcus neoformans; experiment: In vitro potency against Cryptococcus neoformans; assay type: functional
Summary of the method: (§1)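 Broth microdilution in Sabouraud broth. Compounds were dissolved in DMSO and diluted to 20 μg/mL final in the first well, then serially 2-fold. Yeasts were grown on Sabouraud dextrose agar at 35 °C for 24 h, suspended in saline and adjusted to 2×10^5/mL in broth. A. fumigatus spores were taken from potato dextrose agar mycelia into 0.1% Tween 80/saline. MIC was the lowest concentration giving 90–100% visible growth inhibition versus controls.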

[2] = species: Mus musculus; experiment: Evaluated for tail vein toxicity assay in male ICR mice; Positive; assay type: functional, organism-based
[3] = tested on: Aspergillus fumigatus; experiment: In vitro potency against Aspergillus fumigatus; assay type: functional; summary of the method: as §1
[4] = species: Mus musculus; experiment: Drug concentration required to achieve 50% survival of fungal infection compared with untreated animals in experiment 2.; assay type: functional
Summary of the method: (§2)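 Outbred male ICR mice (18–20 g), X-irradiated 400 r 24 h before infection. C. albicans A26 blastospores, 2×10^6 per mouse, given iv by lateral tail vein. Dosed 0.2 mL at 20, 10 and 5 mg/kg at 0, 4, 24 and 48 h post-infection, in 4.0% hydroxypropyl cyclodextrin/sodium acetate pH 7.0/1.75% dextrose. Survival followed 7 days; ED50 by Reed and Muench.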

[5] = tested on: Candida albicans; experiment: In vitro potency against Candida albicans; assay type: functional; summary of the method: as §1
[6] = species: Mus musculus; experiment: Evaluated for tail vein toxicity assay in male ICR mice; Negative; assay type: functional, organism-based
[7] = species: Mus musculus; experiment: Drug concentration required to achieve 50% survival of fungal infection compared with untreated animals in experiment 1.; assay type: functional; summary of the method: as §2
[8] = species: Mus musculus; experiment: Evaluated for tail vein toxicity assay in male ICR mice; Partial positive; assay type: functional, organism-based

Question: Which results are given for `C/C=C1\NC(=O)[C@H]([C@H](C)O)NC(=O)[C@H](CCN)NC(=O)[C@H](CCCCN)NC(=O)[C@H](CC(=O)O)NC(=O)[C@@H](CCN)NC(=O)[C@@H](NC(=O)C[C@H](O)CCCCCCCCCCC)COC(=O)[C@H]([C@H](O)CCl)NC(=O)[C@H]([C@H](O)C(=O)O)NC1=O` [PSEUDOMYCIN B] ({Tetradecanoyl(3R-OH)}-S[dDab]DK[Dab][aThr][Dhb][Asp(3S-OH)][Thr(4-Cl)]; ester 1-C)?
Answer: MIC [1]: 0.078 µg/mL (≈ 0.0646 µM); Activity [2]: Positive; MIC [3]: > 20 µg/mL; ED50 [4]: 3.8 mg/kg; MIC [5]: 0.625 µg/mL (≈ 0.517 µM)

Question: What does the source list for `C/C=C1\NC(=O)[C@H]([C@H](C)O)NC(=O)[C@H](CCNC(=O)OCc2oc(=O)oc2C)NC(=O)[C@H](CCCCNC(=O)OCc2oc(=O)oc2C)NC(=O)[C@H](CC(=O)O)NC(=O)[C@@H](CCNC(=O)OCc2oc(=O)oc2C)NC(=O)[C@@H](NC(=O)C[C@H](O)CCCCCCCCCCC)COC(=O)[C@H]([C@H](O)CCl)NC(=O)[C@H]([C@H](O)C(=O)O)NC1=O`?
Answer: MIC [1]: 10 µg/mL (≈ 5.97 µM); Activity [6]: Negative; MIC [3]: > 20 µg/mL; ED50 [7]: 6.85 mg/kg; ED50 [4]: 7.8 mg/kg; MIC [5]: > 20 µg/mL

Question: What does the source list for `C/C=C1\NC(=O)[C@H]([C@H](C)O)NC(=O)[C@H](CCN)NC(=O)[C@H](CCCCN)NC(=O)[C@H](CC(=O)O)NC(=O)[C@@H](CCN)NC(=O)[C@@H](NC(=O)C[C@H](O)CCCCCCCCCCCCC)COC(=O)[C@H]([C@H](O)CCl)NC(=O)[C@H]([C@H](O)C(=O)O)NC1=O`?
Answer: MIC [1]: < 0.02 µg/mL; Activity [2]: Positive; MIC [3]: 10 µg/mL (≈ 8.09 µM); ED50 [7]: 7.8 mg/kg; ED50 [4]: 12.4 mg/kg; MIC [5]: 0.312 µg/mL (≈ 0.252 µM)

Question: How did the MIC [1] turn out when `C/C=C1\NC(=O)[C@H]([C@H](C)O)NC(=O)[C@H](CCN)NC(=O)[C@H](CCCCNC(=O)OCc2oc(=O)oc2C)NC(=O)[C@H](CC(=O)O)NC(=O)[C@@H](CCNC(=O)OCc2oc(=O)oc2C)NC(=O)[C@@H](NC(=O)C[C@H](O)CCCCCCCCCCC)COC(=O)[C@H]([C@H](O)CCl)NC(=O)[C@H]([C@H](O)C(=O)O)NC1=O` was run?
Answer: 0.3 µg/mL (≈ 0.197 µM)

Question: And the Activity [8]?
Answer: Partial positive

Question: What about the MIC [3] of the same compound?
Answer: > 20 µg/mL

Question: What about the ED50 [7] of the same compound?
Answer: 7.07 mg/kg

Question: And the MIC [5]?
Answer: 5 µg/mL (≈ 3.29 µM)

Question: What does the source list for `C/C=C1\NC(=O)[C@H]([C@H](C)O)NC(=O)[C@H](CCNC(=O)OCc2oc(=O)oc2C)NC(=O)[C@H](CCCCN)NC(=O)[C@H](CC(=O)O)NC(=O)[C@@H](CCN)NC(=O)[C@@H](NC(=O)C[C@H](O)CCCCCCCCCCCCC)COC(=O)[C@H]([C@H](O)CCl)NC(=O)[C@H]([C@H](O)C(=O)O)NC1=O`?
Answer: Activity [8]: Partial positive; ED50 [7]: 9 mg/kg

Question: Which Activity [8] does the source give for `C/C=C1\NC(=O)[C@H]([C@H](C)O)NC(=O)[C@H](CCN)NC(=O)[C@H](CCCCNC(=O)OCc2oc(=O)oc2C)NC(=O)[C@H](CC(=O)O)NC(=O)[C@@H](CCNC(=O)OCc2oc(=O)oc2C)NC(=O)[C@@H](NC(=O)C[C@H](O)CCCCCCCCCCCCC)COC(=O)[C@H]([C@H](O)CCl)NC(=O)[C@H]([C@H](O)C(=O)O)NC1=O` here?
Answer: Partial positive

Question: What about the ED50 [7] of the same compound?
Answer: > 20 mg/kg

Question: What does the source list for `C/C=C1\NC(=O)[C@H]([C@H](C)O)NC(=O)[C@H](CCNC(=O)OCc2oc(=O)oc2C)NC(=O)[C@H](CCCCNC(=O)OCc2oc(=O)oc2C)NC(=O)[C@H](CC(=O)O)NC(=O)[C@@H](CCNC(=O)OCc2oc(=O)oc2C)NC(=O)[C@@H](NC(=O)C[C@H](O)CCCCCCCCCCCCC)COC(=O)[C@H]([C@H](O)CCl)NC(=O)[C@H]([C@H](O)C(=O)O)NC1=O`?
Answer: MIC [1]: 5 µg/mL (≈ 2.93 µM); Activity [6]: Negative; MIC [3]: > 20 µg/mL; ED50 [7]: 12.4 mg/kg; ED50 [4]: 10.8 mg/kg; MIC [5]: > 20 µg/mL

Question: With `C/C=C1\NC(=O)[C@H]([C@H](C)O)NC(=O)[C@H](CCNC(=O)OCc2oc(=O)oc2C)NC(=O)[C@H](CCCCN)NC(=O)[C@H](CC(=O)O)NC(=O)[C@@H](CCN)NC(=O)[C@@H](NC(=O)C[C@H](O)CCCCCCCCCCC)COC(=O)[C@H]([C@H](O)CCl)NC(=O)[C@H]([C@H](O)C(=O)O)NC1=O` as the compound, how does the MIC [1] read?
Answer: 1.3 µg/mL (≈ 0.953 µM)

Question: What about the Activity [6] of the same compound?
Answer: Negative

Question: And the MIC [3]?
Answer: > 20 µg/mL

Question: And the ED50 [7]?
Answer: 5.95 mg/kg

Question: What about the MIC [5] of the same compound?
Answer: 5 µg/mL (≈ 3.67 µM)
